This passage reports inhibition of growth and IC50 results from ChEMBL document CHEMBL1156117, “Anti-trypanosomatid benzofuroxans and deoxygenated analogues: synthesis using polymer-supported triphenylphosphine, biological evaluation and mechanism of action studies” (Eur J Med Chem, 2009).

One test has as its system Leishmania pifanoi. The experiment in a line: Antileishmanial activity against Leishmania pifanoi MHOM/VE/57/LV135 promastigotes assessed as parasite viability at 5 uM after 5 days by MTT assay. Conditions: MHOM/VE/57/LV135, 120 h, read-out: GI. Type of test: functional. In short, it runs like this: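 L. pifanoi LV135 promastigotes grown at 28 °C in axenic RPMI with 5% FBS. Tested at a single concentration of 5.0 over 5 days. MTT 0.4 mg/mL for 3 h at 37 °C, formazan dissolved in DMSO, OD595 read. Percent growth inhibition reported versus untreated growth controls, with medium blanks subtracted.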

A further test has as its system Leishmania braziliensis. The experiment in a line: Antileishmanial activity against Leishmania braziliensis MHOM/BR/00/LTB300 promastigotes assessed as parasite viability after 5 days by MTT assay. It is filed as functional, organism-based. Conditions: MHOM/BR/00/LTB300, 120 h. The procedure, abridged:
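Promastigotes (L. braziliensis, L. pifanoi) grown at 28 °C in axenic RPMI with 5% FBS. T. cruzi CL Brener epimastigotes grown in BHI-tryptose with 5% foetal serum. 24-well plates, 1 mL/well, seeded from exponential-phase culture. Compounds in DMSO, added at several concentrations (0.5–50.0) and kept 5 days. Then MTT 0.4 mg/mL for 3 h at 37 °C. Formazan dissolved in DMSO, OD595 read. Triplicate per concentration, six growth controls. Cytotoxicity % calculated against growth and medium blanks, IC50 derived.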
On the technique in general: Formazan colour is commonly taken as a measure of viable cells.

Structures are written as SMILES.

Usually IC50 stands for the concentration that inhibits the measured activity by half. In the case of `CCCCCCCCCCCCCCCCOP(=O)([O-])OCC[N+](C)(C)C` [MILTEFOSINE], the inhibition of growth at 5 µM in the test with Leishmania pifanoi was 85.5%. For the same compound, the IC50 in the test on Leishmania braziliensis amounted to 9 µM.
